Assay results taken from ChEMBL document CHEMBL3585269, “Simple structural modifications confer cytotoxicity to allobetulin” (Bioorg Med Chem, 2015).

test system: not listed separately; assay: Cytotoxicity against human 518A2 cells by SRB assay; type: functional, cell-based; settings: 518a2
Procedure, shortened: (§1)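 Photometric sulforhodamine B (SRB) read-out after 96 h of compound treatment. EC50 values are averaged from three independent experiments, each run in triplicate, and reported with a 95% confidence interval. The assay has an upper cut-off.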

Row | Compound | EC50
1 | CC1(C)CC[C@]23CC[C@]4(C)[C@H](CC[C@@H]5[C@@](C)(CC(=O)O)[C@H](C(C)(C)C(=O)O)CC[C@]54C)[C@H]2[C@H]1OC3 | ND(Insoluble)
2 | CC1(C)CC[C@]23CC[C@]4(C)[C@H](CC[C@@H]5[C@@](C)(CC(=O)OCc6ccccc6)[C@H](C(C)(C)C(=O)OCc6ccccc6)CC[C@]54C)[C@H]2[C@H]1OC3 | ND(Insoluble)

same assay, conditions: Homo sapiens, 518A2; read-out: EC50

Row | Compound | EC50
3 | CC1(C)CC[C@]23CC[C@]4(C)[C@H](CC[C@@H]5[C@@]6(C)C=C(O)C(=O)C(C)(C)[C@@H]6CC[C@]54C)[C@H]2[C@H]1OC3 | > 30 µM
4 | CC1(C)CC[C@]23CC[C@]4(C)[C@H](CC[C@@H]5[C@@]6(C)CCC(=O)OC(C)(C)[C@@H]6CC[C@]54C)[C@H]2[C@H]1OC3 | > 30 µM
5 | C=C(C)[C@@H]1CC[C@]2(C)[C@H](CC[C@@H]3[C@H]4[C@H]5OC[C@@]4(CCC5(C)C)CC[C@]32C)[C@@]1(C)CCC#N | 25.7 µM
6 | C=C(C)[C@@H]1CC[C@]2(C)[C@H](CC[C@@H]3[C@H]4[C@H]5OC[C@@]4(CCC5(C)C)CC[C@]32C)[C@@]1(C)CCC(=O)OC | > 30 µM

test system: HT-29; assay: Cytotoxicity against human HT-29 cells by SRB assay; type: functional, cell-based; settings: Homo sapiens, HT-29; read-out: EC50; procedure, shortened: as §1

Row | Compound | EC50
7 | CC1(C)CC[C@]23CC[C@]4(C)[C@H](CC[C@@H]5[C@@]6(C)C=C(O)C(=O)C(C)(C)[C@@H]6CC[C@]54C)[C@H]2[C@H]1OC3 | > 30 µM
8 | CC1(C)CC[C@]23CC[C@]4(C)[C@H](CC[C@@H]5[C@@]6(C)CCC(=O)OC(C)(C)[C@@H]6CC[C@]54C)[C@H]2[C@H]1OC3 | > 30 µM
9 | C=C(C)[C@@H]1CC[C@]2(C)[C@H](CC[C@@H]3[C@H]4[C@H]5OC[C@@]4(CCC5(C)C)CC[C@]32C)[C@@]1(C)CCC#N | > 30 µM
10 | C=C(C)[C@@H]1CC[C@]2(C)[C@H](CC[C@@H]3[C@H]4[C@H]5OC[C@@]4(CCC5(C)C)CC[C@]32C)[C@@]1(C)CCC(=O)OC | > 30 µM

same assay, conditions: ht-29

Row | Compound | EC50
11 | CC1(C)CC[C@]23CC[C@]4(C)[C@H](CC[C@@H]5[C@@](C)(CC(=O)O)[C@H](C(C)(C)C(=O)O)CC[C@]54C)[C@H]2[C@H]1OC3 | ND(Insoluble)
12 | CC1(C)CC[C@]23CC[C@]4(C)[C@H](CC[C@@H]5[C@@](C)(CC(=O)OCc6ccccc6)[C@H](C(C)(C)C(=O)OCc6ccccc6)CC[C@]54C)[C@H]2[C@H]1OC3 | ND(Insoluble)

test system: MCF7; assay: Cytotoxicity against human MCF7 cells by SRB assay; type: functional, cell-based; settings: Homo sapiens, MCF7; read-out: EC50; procedure, shortened: as §1

Row | Compound | EC50
13 | CC1(C)CC[C@]23CC[C@]4(C)[C@H](CC[C@@H]5[C@@]6(C)C=C(O)C(=O)C(C)(C)[C@@H]6CC[C@]54C)[C@H]2[C@H]1OC3 | > 30 µM
14 | CC1(C)CC[C@]23CC[C@]4(C)[C@H](CC[C@@H]5[C@@]6(C)CCC(=O)OC(C)(C)[C@@H]6CC[C@]54C)[C@H]2[C@H]1OC3 | > 30 µM
15 | C=C(C)[C@@H]1CC[C@]2(C)[C@H](CC[C@@H]3[C@H]4[C@H]5OC[C@@]4(CCC5(C)C)CC[C@]32C)[C@@]1(C)CCC#N | > 30 µM
16 | C=C(C)[C@@H]1CC[C@]2(C)[C@H](CC[C@@H]3[C@H]4[C@H]5OC[C@@]4(CCC5(C)C)CC[C@]32C)[C@@]1(C)CCC(=O)OC | > 30 µM

same assay, conditions: mcf7

Row | Compound | EC50
17 | CC1(C)CC[C@]23CC[C@]4(C)[C@H](CC[C@@H]5[C@@](C)(CC(=O)O)[C@H](C(C)(C)C(=O)O)CC[C@]54C)[C@H]2[C@H]1OC3 | ND(Insoluble)
18 | CC1(C)CC[C@]23CC[C@]4(C)[C@H](CC[C@@H]5[C@@](C)(CC(=O)OCc6ccccc6)[C@H](C(C)(C)C(=O)OCc6ccccc6)CC[C@]54C)[C@H]2[C@H]1OC3 | ND(Insoluble)

test system: A549; assay: Cytotoxicity against human A549 cells by SRB assay; type: functional, cell-based; settings: Homo sapiens, A549; read-out: EC50; procedure, shortened: as §1

Row | Compound | EC50
19 | CC1(C)CC[C@]23CC[C@]4(C)[C@H](CC[C@@H]5[C@@]6(C)C=C(O)C(=O)C(C)(C)[C@@H]6CC[C@]54C)[C@H]2[C@H]1OC3 | 23.3 µM
20 | CC1(C)CC[C@]23CC[C@]4(C)[C@H](CC[C@@H]5[C@@]6(C)CCC(=O)OC(C)(C)[C@@H]6CC[C@]54C)[C@H]2[C@H]1OC3 | > 30 µM
21 | C=C(C)[C@@H]1CC[C@]2(C)[C@H](CC[C@@H]3[C@H]4[C@H]5OC[C@@]4(CCC5(C)C)CC[C@]32C)[C@@]1(C)CCC#N | 21.5 µM
22 | C=C(C)[C@@H]1CC[C@]2(C)[C@H](CC[C@@H]3[C@H]4[C@H]5OC[C@@]4(CCC5(C)C)CC[C@]32C)[C@@]1(C)CCC(=O)OC | > 30 µM

same assay, conditions: a549

Row | Compound | EC50
23 | CC1(C)CC[C@]23CC[C@]4(C)[C@H](CC[C@@H]5[C@@](C)(CC(=O)O)[C@H](C(C)(C)C(=O)O)CC[C@]54C)[C@H]2[C@H]1OC3 | ND(Insoluble)
24 | CC1(C)CC[C@]23CC[C@]4(C)[C@H](CC[C@@H]5[C@@](C)(CC(=O)OCc6ccccc6)[C@H](C(C)(C)C(=O)OCc6ccccc6)CC[C@]54C)[C@H]2[C@H]1OC3 | ND(Insoluble)

test system: 8505C; assay: Cytotoxicity against human 8505C cells by SRB assay; type: functional, cell-based; settings: 8505c; procedure, shortened: as §1

Row | Compound | EC50
25 | CC1(C)CC[C@]23CC[C@]4(C)[C@H](CC[C@@H]5[C@@](C)(CC(=O)O)[C@H](C(C)(C)C(=O)O)CC[C@]54C)[C@H]2[C@H]1OC3 | ND(Insoluble)
26 | CC1(C)CC[C@]23CC[C@]4(C)[C@H](CC[C@@H]5[C@@](C)(CC(=O)OCc6ccccc6)[C@H](C(C)(C)C(=O)OCc6ccccc6)CC[C@]54C)[C@H]2[C@H]1OC3 | ND(Insoluble)

same assay, conditions: Homo sapiens, 8505C; read-out: EC50

Row | Compound | EC50
27 | CC1(C)CC[C@]23CC[C@]4(C)[C@H](CC[C@@H]5[C@@]6(C)C=C(O)C(=O)C(C)(C)[C@@H]6CC[C@]54C)[C@H]2[C@H]1OC3 | > 30 µM
28 | CC1(C)CC[C@]23CC[C@]4(C)[C@H](CC[C@@H]5[C@@]6(C)CCC(=O)OC(C)(C)[C@@H]6CC[C@]54C)[C@H]2[C@H]1OC3 | > 30 µM
29 | C=C(C)[C@@H]1CC[C@]2(C)[C@H](CC[C@@H]3[C@H]4[C@H]5OC[C@@]4(CCC5(C)C)CC[C@]32C)[C@@]1(C)CCC#N | > 30 µM
30 | C=C(C)[C@@H]1CC[C@]2(C)[C@H](CC[C@@H]3[C@H]4[C@H]5OC[C@@]4(CCC5(C)C)CC[C@]32C)[C@@]1(C)CCC(=O)OC | > 30 µM

test system: A2780; assay: Cytotoxicity against human A2780 cells by SRB assay; type: functional, cell-based; settings: Homo sapiens, A2780; read-out: EC50; procedure, shortened: as §1

Row | Compound | EC50
31 | CC1(C)CC[C@]23CC[C@]4(C)[C@H](CC[C@@H]5[C@@]6(C)C=C(O)C(=O)C(C)(C)[C@@H]6CC[C@]54C)[C@H]2[C@H]1OC3 | > 30 µM
32 | CC1(C)CC[C@]23CC[C@]4(C)[C@H](CC[C@@H]5[C@@]6(C)CCC(=O)OC(C)(C)[C@@H]6CC[C@]54C)[C@H]2[C@H]1OC3 | > 30 µM
33 | C=C(C)[C@@H]1CC[C@]2(C)[C@H](CC[C@@H]3[C@H]4[C@H]5OC[C@@]4(CCC5(C)C)CC[C@]32C)[C@@]1(C)CCC#N | > 30 µM
34 | C=C(C)[C@@H]1CC[C@]2(C)[C@H](CC[C@@H]3[C@H]4[C@H]5OC[C@@]4(CCC5(C)C)CC[C@]32C)[C@@]1(C)CCC(=O)OC | > 30 µM

same assay, conditions: a2780

Row | Compound | EC50
35 | CC1(C)CC[C@]23CC[C@]4(C)[C@H](CC[C@@H]5[C@@](C)(CC(=O)O)[C@H](C(C)(C)C(=O)O)CC[C@]54C)[C@H]2[C@H]1OC3 | ND(Insoluble)
36 | CC1(C)CC[C@]23CC[C@]4(C)[C@H](CC[C@@H]5[C@@](C)(CC(=O)OCc6ccccc6)[C@H](C(C)(C)C(=O)OCc6ccccc6)CC[C@]54C)[C@H]2[C@H]1OC3 | ND(Insoluble)
